Data reported in ChEMBL document CHEMBL1649139, “A novel gene, erm(41), confers inducible macrolide resistance to clinical isolates of Mycobacterium abscessus but is absent from Mycobacterium chelonae” (2009).
Values after ≈ are worked out from the molar mass of the structure shown.

What was measured:
Type in all cases: functional
[1] = tested on: Mycobacteroides abscessus; experiment: Antimicrobial activity against Mycobacterium abscessus isolate MC879-2 at day 7 preincubated with 0.1 ug/ml erythromycin for 3 days by broth microdilution method
[2] = tested on: Mycobacteroides abscessus; experiment: Antimicrobial activity against Mycobacterium abscessus isolate MC879-2 at day 9 preincubated with 0.1 ug/ml for 3 days by broth microdilution method
[3] = tested on: Mycobacteroides abscessus; experiment: Antimicrobial activity against Mycobacterium abscessus isolate MC1448 at day 14 preincubated with 0.1 ug/ml for 3 days by broth microdilution method
Procedure, shortened: (§1)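 Clarithromycin MIC by CLSI-conforming broth microdilution. Before testing, cultures were preincubated for 3 days, either in medium alone or in clarithromycin or erythromycin (tested range 0.01–1 μg/ml). Preincubation ran for at least two generations, judged by turbidity increase. Plates were read on day 3 and on extended incubation at days 5 to 14.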

[4] = tested on: Mycobacteroides abscessus; experiment: Antimicrobial activity against Mycobacterium abscessus isolate MC958 on day 10 by broth microdilution method; conditions: isolate MC958, 240 h
[5] = tested on: Mycolicibacterium smegmatis; experiment: Antimicrobial activity against Mycobacterium smegmatis transformed with erm allele Mycobacterium abscessus isolate MC879-2 by broth microdilution method
[6] = tested on: Mycolicibacterium smegmatis; experiment: Antimicrobial activity against Mycobacterium smegmatis transformed with erm allele Mycobacterium abscessus isolate MC879-2 preincubated with 2 ug/ml erythromycin for 20 to 24 hrs by broth microdilution method
[7] = tested on: Mycolicibacterium smegmatis; experiment: Antimicrobial activity against Mycobacterium smegmatis transformed with erm allele Mycobacterium abscessus isolate MAB30 by broth microdilution method
[8] = tested on: Mycolicibacterium smegmatis; experiment: Antimicrobial activity against Mycobacterium smegmatis transformed with erm allele Mycobacterium abscessus isolate MAB30 preincubated with 2 ug/ml erythromycin for 20 to 24 hrs by broth microdilution method
[9] = tested on: Mycolicibacterium smegmatis; experiment: Antimicrobial activity against Mycobacterium smegmatis transformed with erm allele Mycobacterium abscessus isolate MC1082 preincubated with 2 ug/ml erythromycin for 20 to 24 hrs by broth microdilution method
[10] = tested on: Mycobacteroides abscessus; experiment: Antimicrobial activity against Mycobacterium abscessus isolate MC958 at day 5 by broth microdilution method; conditions: isolate MC958, 120 h
Procedure, shortened: (§2)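 Clarithromycin MIC by broth microdilution following CLSI guidelines. Organisms were preincubated […], for 3 days before the assay. This allowed at least two generations, judged by the rise in turbidity. The MIC was read at the stated day, with incubation extended from day 3 to as long as 14 days.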

[11] = tested on: Mycobacteroides abscessus; experiment: Antimicrobial activity against Mycobacterium abscessus isolate MC879 at day 9 by broth microdilution method; conditions: isolate MC879, 216 h; procedure, shortened: as §2
[12] = tested on: Mycobacteroides abscessus; experiment: Antimicrobial activity against Mycobacterium abscessus isolate MC724 at day 9 by broth microdilution method; conditions: isolate MC724, 216 h; procedure, shortened: as §2
[13] = tested on: Mycobacteroides abscessus; experiment: Antimicrobial activity against Mycobacterium abscessus isolate MC958 at day 14 by broth microdilution method; conditions: isolate MC958, 336 h; procedure, shortened: as §2
[14] = tested on: Mycobacteroides abscessus; experiment: Antimicrobial activity against Mycobacterium abscessus isolate MC719 at day 14 by broth microdilution method; conditions: isolate MC719, 336 h
Procedure, shortened: (§3)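 Clarithromycin MIC by broth microdilution following CLSI guidelines. Before testing, organisms were preincubated for 3 days in medium alone or in clarithromycin or erythromycin (0.01–1 μg/ml), long enough for at least two generations judged by turbidity increase. MICs were read on day 3 and again on extended incubation out to day 14.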

[15] = tested on: Mycobacteroides abscessus; experiment: Antimicrobial activity against Mycobacterium abscessus isolate MC720 at day 14 by broth microdilution method; conditions: isolate MC720, 336 h; procedure, shortened: as §3
[16] = tested on: Mycobacteroides abscessus; experiment: Antimicrobial activity against Mycobacterium abscessus isolate MC1082 at day 7 by broth microdilution method; conditions: isolate MC1082, 168 h; procedure, shortened: as §1
[17] = tested on: Mycobacteroides abscessus; experiment: Antimicrobial activity against Mycobacterium abscessus isolate MAB30 at day 9 by broth microdilution method; conditions: isolate MAB30, 216 h; procedure, shortened: as §1
[18] = tested on: Mycobacteroides abscessus; experiment: Antimicrobial activity against Mycobacterium abscessus isolate MAB30 at day 14 by broth microdilution method; conditions: isolate MAB30, 336 h; procedure, shortened: as §1
[19] = tested on: Mycobacteroides abscessus; experiment: Antimicrobial activity against Mycobacterium abscessus isolate MAB30 at day 7 preincubated with 0.1 ug/ml erythromycin for 3 days by broth microdilution method; procedure, shortened: as §1
[20] = tested on: Mycobacteroides abscessus; experiment: Antimicrobial activity against Mycobacterium abscessus isolate MAB30 at day 9 preincubated with 0.1 ug/ml erythromycin for 3 days by broth microdilution method; procedure, shortened: as §1
[21] = tested on: Mycobacteroides abscessus; experiment: Antimicrobial activity against Mycobacterium abscessus isolate MC958 at day 7 preincubated with 0.1 ug/ml erythromycin for 3 days by broth microdilution method
[22] = tested on: Mycobacteroides abscessus; experiment: Antimicrobial activity against Mycobacterium abscessus isolate MC724 at day 7 preincubated with 0.1 ug/ml erythromycin for 3 days by broth microdilution method
Procedure, shortened: (§4)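 To test inducible resistance, cultures were preincubated for 3 days in clarithromycin or erythromycin, within 0.01–1 μg/ml. The period was set so cultures passed at least two generations, judged by turbidity increase. Clarithromycin MIC was then determined by CLSI-conforming broth microdilution and read on the stated day, from day 3 up to 14.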

[23] = tested on: Mycobacteroides abscessus; experiment: Antimicrobial activity against Mycobacterium abscessus isolate MC720 at day 9 preincubated with 0.1 ug/ml erythromycin for 3 days by broth microdilution method; procedure, shortened: as §3
[24] = tested on: Mycobacteroides abscessus; experiment: Antimicrobial activity against Mycobacterium abscessus isolate MC1028 at day 7 preincubated with 0.1 ug/ml for 3 days by broth microdilution method; procedure, shortened: as §1
[25] = tested on: Mycobacteroides abscessus; experiment: Antimicrobial activity against Mycobacterium abscessus isolate MC1082 at day 7 preincubated with 0.1 ug/ml for 3 days by broth microdilution method; procedure, shortened: as §1
[26] = tested on: Mycobacteroides abscessus; experiment: Antimicrobial activity against Mycobacterium abscessus isolate MC879-2 at day 5 by broth microdilution method; conditions: isolate MC879-2, 120 h
[27] = tested on: Mycobacteroides abscessus; experiment: Antimicrobial activity against Mycobacterium abscessus isolate MC1448 at day 5 by broth microdilution method; conditions: isolate MC1448, 120 h; procedure, shortened: as §3
[28] = tested on: Mycobacteroides abscessus; experiment: Antimicrobial activity against Mycobacterium abscessus isolate MC879-2 at day 3 preincubated with 0.1 ug/ml erythromycin for 3 days by broth microdilution method
[29] = tested on: Mycobacteroides abscessus; experiment: Antimicrobial activity against Mycobacterium abscessus isolate MC958 at day 14 preincubated with 0.1 ug/ml erythromycin for 3 days by broth microdilution method; procedure, shortened: as §4
[30] = tested on: Mycobacteroides abscessus; experiment: Antimicrobial activity against Mycobacterium abscessus isolate MC719 at day 14 preincubated with 0.1 ug/ml erythromycin for 3 days by broth microdilution method; procedure, shortened: as §3
[31] = tested on: Mycobacteroides abscessus; experiment: Antimicrobial activity against Mycobacterium abscessus isolate MC723 at day 5 preincubated with 0.1 ug/ml for 3 days by broth microdilution method
Procedure, shortened: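 Clinical M. abscessus isolates were preincubated for 3 days, either in medium alone or in clarithromycin or erythromycin at 0.01 to 1 μg/ml, allowing at least two generations of growth judged by turbidity. The clarithromycin MIC was then determined by CLSI-conforming broth microdilution, with plates read on day 3 and on extended incubation (days 5 to 14).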

[32] = tested on: Mycobacteroides abscessus; experiment: Antimicrobial activity against Mycobacterium abscessus isolate MC879 at day 7 preincubated with 0.1 ug/ml for 3 days by broth microdilution method; procedure, shortened: as §4
[33] = tested on: Mycobacteroides abscessus; experiment: Antimicrobial activity against Mycobacterium abscessus isolate MC879 at day 9 preincubated with 0.1 ug/ml for 3 days by broth microdilution method; procedure, shortened: as §4
[34] = tested on: Mycobacteroides abscessus; experiment: Antimicrobial activity against Mycobacterium abscessus isolate MC958 at day 14 preincubated with 0.1 ug/ml for 3 days by broth microdilution method; procedure, shortened: as §4
[35] = tested on: Mycobacteroides abscessus; experiment: Antimicrobial activity against Mycobacterium abscessus isolate MC724 at day 14 preincubated with 0.1 ug/ml for 3 days by broth microdilution method; procedure, shortened: as §3

Compound: CC[C@H]1OC(=O)[C@H](C)[C@@H](O[C@H]2C[C@@](C)(OC)[C@@H](O)[C@H](C)O2)[C@H](C)[C@@H](O[C@@H]2O[C@H](C)C[C@H](N(C)C)[C@H]2O)[C@](C)(OC)C[C@@H](C)C(=O)[C@H](C)[C@@H](O)[C@]1(C)O [CLARITHROMYCIN]
- MIC [1]: > 32 µg/mL
- MIC [2]: > 32 µg/mL
- MIC [3]: > 32 µg/mL
- MIC [4]: 32 µg/mL (≈ 42.8 µM)
- MIC [5]: 2 µg/mL (≈ 2.67 µM)
- MIC [6]: 16 µg/mL
- MIC [7]: ≤ 0.5 µg/mL
- MIC [8]: ≤ 0.5 µg/mL
- MIC [9]: ≤ 0.5 µg/mL
- MIC [10]: 1 µg/mL (≈ 1.34 µM)
- MIC [11]: > 32 µg/mL
- MIC [12]: > 32 µg/mL
- MIC [13]: > 32 µg/mL
- MIC [14]: > 32 µg/mL
- MIC [15]: > 32 µg/mL
- MIC [16]: ≤ 0.5 µg/mL
- MIC [17]: ≤ 0.5 µg/mL
- MIC [18]: ≤ 0.5 µg/mL
- MIC [19]: ≤ 0.5 µg/mL
- MIC [20]: ≤ 0.5 µg/mL
- MIC [21]: > 32 µg/mL
- MIC [22]: > 32 µg/mL
- MIC [23]: > 32 µg/mL
- MIC [24]: ≤ 0.5 µg/mL
- MIC [25]: ≤ 0.5 µg/mL
- MIC [26]: > 32 µg/mL
- MIC [27]: > 32 µg/mL
- MIC [28]: > 32 µg/mL
- MIC [29]: > 32 µg/mL
- MIC [30]: > 32 µg/mL
- MIC [31]: 4 µg/mL (≈ 5.35 µM)
- MIC [32]: > 32 µg/mL
- MIC [33]: > 32 µg/mL
- MIC [34]: > 32 µg/mL
- MIC [35]: > 32 µg/mL
